In BindingDB's records for doi:10.1016/j.bmc.2011.08.039 (Ludwig-Maximilians-University Munich, 2011):

Columns and labels:
[1] = target: T1, Sodium- and chloride-dependent GABA transporter 2 (Mus musculus, UniProt P31649); experiment: Inhibition of mouse GAT2-mediated [3H]GABA uptake expressed in human HEK cells
T1 sequence (P31649 whole entry): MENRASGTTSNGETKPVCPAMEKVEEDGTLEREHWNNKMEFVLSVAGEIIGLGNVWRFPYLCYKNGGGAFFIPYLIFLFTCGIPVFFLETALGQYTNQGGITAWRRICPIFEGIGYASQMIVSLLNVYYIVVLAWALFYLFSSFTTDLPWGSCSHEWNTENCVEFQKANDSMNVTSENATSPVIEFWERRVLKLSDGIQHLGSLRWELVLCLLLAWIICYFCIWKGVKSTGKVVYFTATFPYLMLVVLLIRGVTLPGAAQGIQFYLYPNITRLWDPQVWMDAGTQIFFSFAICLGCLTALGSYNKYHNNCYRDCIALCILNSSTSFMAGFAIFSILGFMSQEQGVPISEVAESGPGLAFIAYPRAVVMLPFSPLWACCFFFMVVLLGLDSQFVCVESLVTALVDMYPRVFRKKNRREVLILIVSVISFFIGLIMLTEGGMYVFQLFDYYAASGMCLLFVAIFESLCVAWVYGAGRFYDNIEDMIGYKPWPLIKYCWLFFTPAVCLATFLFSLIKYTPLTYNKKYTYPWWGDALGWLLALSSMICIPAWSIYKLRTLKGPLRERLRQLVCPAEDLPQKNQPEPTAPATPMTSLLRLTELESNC
Summary of the method: (§1)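 Specific [3H]GABA uptake was measured at the murine transporter subtype, and results are given as pIC50 ± SEM from three independent experiments, each run in triplicate.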

[2] = target: T2, Sodium- and chloride-dependent GABA transporter 3 (Mus musculus, UniProt P31650); experiment: Inhibition of mouse GAT3-mediated [3H]GABA uptake expressed in human HEK cells; summary of the method: as §1
T2 sequence (P31650 whole entry): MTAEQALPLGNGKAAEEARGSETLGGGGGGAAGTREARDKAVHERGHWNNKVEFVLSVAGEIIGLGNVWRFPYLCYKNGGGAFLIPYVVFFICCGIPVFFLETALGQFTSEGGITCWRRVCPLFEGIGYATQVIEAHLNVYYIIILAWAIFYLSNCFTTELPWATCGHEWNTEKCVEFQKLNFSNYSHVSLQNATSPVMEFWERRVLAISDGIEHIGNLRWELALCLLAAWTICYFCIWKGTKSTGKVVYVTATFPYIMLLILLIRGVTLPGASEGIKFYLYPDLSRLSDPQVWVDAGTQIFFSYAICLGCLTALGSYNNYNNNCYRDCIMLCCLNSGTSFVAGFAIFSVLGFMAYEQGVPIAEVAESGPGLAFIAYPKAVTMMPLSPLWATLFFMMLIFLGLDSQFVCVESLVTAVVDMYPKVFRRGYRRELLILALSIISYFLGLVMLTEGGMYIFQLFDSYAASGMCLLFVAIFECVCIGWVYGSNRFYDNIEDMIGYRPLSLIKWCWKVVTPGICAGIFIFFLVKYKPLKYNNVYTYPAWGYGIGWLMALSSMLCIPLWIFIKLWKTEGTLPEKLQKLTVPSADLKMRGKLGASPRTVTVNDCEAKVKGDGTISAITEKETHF

[3] = Inhibition of mouse GAT2-mediated [3H]GABA uptake expressed in BHK cells
[4] = Inhibition of mouse GAT3-mediated [3H]GABA uptake expressed in BHK cells

SMILES | IC50 [1] [µM] | IC50 [2] [µM] | IC50 [3] [µM] | IC50 [4] [µM]
c1ccc(C(CCCNCc2nnnn2C2CCCCC2)c2ccccc2)cc1 | 21.9 | 17.4 |  | 
CC(C)(C)CC(C)(C)n1nnnc1CNCCC=C(c1ccccc1)c1ccccc1 |  | 12.3 |  | 
CC(C)(C)CC(C)(C)n1nnnc1CNCCC(c1ccccc1)c1ccccc1 |  | 8.13 |  | 
C(CNCc1nnnn1Cc1ccccc1)=C(c1ccccc1)c1ccccc1 | 24.5 | 34.7 |  | 
c1ccc(Cn2nnnc2CNCC(c2ccccc2)c2ccccc2)cc1 |  | 44.7 |  | 
CC(C)(C)CC(C)(C)n1nnnc1CNCCCC(c1ccccc1)c1ccccc1 | 16.6 | 12.9 |  | 
C(CCNCc1nnnn1C1CCCCC1)=C(c1ccccc1)c1ccccc1 |  | 21.4 |  | 
c1ccc(Cn2nnnc2CNC(c2ccccc2)c2ccccc2)cc1 |  | 16.2 |  | 
CC(C)(C)CC(C)(C)n1nnnc1CNC(c1ccccc1)c1ccccc1 |  | 60.3 |  | 
c1ccc(C(NCc2nnnn2C2CCCCC2)c2ccccc2)cc1 |  | 24.5 |  | 
CC(C)(C)CC(C)(C)n1nnnc1CNCC=C(c1ccccc1)c1ccccc1 | 10.2 | 22.9 |  | 
c1ccc(Cn2nnnc2CNCCCC(c2ccccc2)c2ccccc2)cc1 | 15.5 | 40.7 |  | 
COc1ccccc1C1(O)CCN(CCCn2c3ccccc3c3ccccc32)CC1 | 8.13 | 11.7 | 1.41 | 40.7
C(CNCc1nnnn1C1CCCCC1)=C(c1ccccc1)c1ccccc1 | 24.5 | 18.2 |  | 
